Data set [1] relates to cancerous cells compared to the non-cancerous MCs. Particulars: ref Khoury et al. (2022); cited from earlier work.
In the next data set the test system is mice. The note with it: cited from earlier work.
Data set [2] concerns HaCaT-II-4 cells. Nature of the data set: Cytotoxicity, WST-1 cell viability assay. Type of data set: cell-based, human. Particulars: read-out: IC50 against HaCaT-II-4 cells, 72 h post-treatment. The gist of the method:
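HaCaT-II-4 cells (passage 15) in DMEM with 10% FBS and 1% penicillin-streptomycin were seeded at 10,000 cells/100 μL per well. They were exposed for 72 h to 3-fold serial dilutions, 0.023–150 μM. Medium was replaced with fresh DMEM plus WST-1 for 4 h at 37 °C, and absorbance was read at 450 nm for viability. Three independent trials, each in triplicate; mean ± SEM.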
A general note: Tetrazolium dyes change colour on reduction, which living cells bring about.

The subject of data set [3] is HaCaT-II-4 cells. Nature of the data set: Quantification of cellular uptake by ICP-MS. Type of data set: cell-based, human. Particulars: 3 μM, maximum at 24 h.
Data set [4] has as its system DMBA/TPA-induced skin tumors in BALB/c mice. Put plainly: DMBA/TPA induced skin carcinogenesis mouse model. Type of data set: in vivo. The note with it: IP weekly; P-PENT 5 and 15 mg/kg, P-HEX 5, 15, 25 mg/kg, cisplatin 2.5 mg/kg.
Data set [5] concerns HaCaT-II-4 cells. Nature of the data set: Cellular fractionation / intracellular distribution by ICP-MS. Type of data set: cell-based, human. The note with it: 3 μM, 24 h. The method, boiled down: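 HaCaT-II-4 cells adhered overnight at 37 °C, 5% CO2, then treated with 3 μM for 24 h. Washed thrice in cold PBS, trypsinised, pelleted (350 g, 5 min, 4 °C) and washed in PBS. Kit buffers gave the cytoplasmic fraction (on ice 5 min, 500 g), the membrane/organelle fraction (on ice 5 min, 8000 g) and a nuclear/cytoskeletal pellet. Results are % platinum per fraction; three independent experiments in triplicate, mean ± SEM.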

In another data set the test system is BALB/c mice. Nature of the data set: Preliminary cisplatin treatment in BALB/c mice. Type of data set: in vivo. Particulars: 5 mg/kg dose, after few weeks of treatment, preliminary data.
For data set [6], the system named is HaCaT-II-4 cells. Put plainly: Cell death analysis by flow cytometry. Type of data set: cell-based, human. The note with it: 3 μM. The method, boiled down:
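HaCaT-II-4 cells plated at 10^5 cells/ml in 6-well plates, adhered overnight, then exposed to 3 μM test compound for 48 or 72 h at 37 °C, 5% CO2, with a positive control. Harvested cells resuspended in Guava Nexin reagent (Annexin V-PE/7-AAD), 10 min in the dark. Flow cytometry on FL1-H vs FL2-H gave % early apoptosis, late apoptosis and necrosis. Three independent experiments in triplicate; mean ± SEM.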
(In general: In flow cytometry, cells or beads pass a laser one at a time.)

The mark [7] stands for this setting: of body weight in mice, ref O'Dwyer et al., 1985, Korst et al., 1997.

Each structure is given as a SMILES string. Where two headings read alike, the source gives them in different places.

These results are taken from article PMC11566320 (Current Research in Pharmacology and Drug Discovery, 2024).

Take `COc1ccnc2c1ccc1c(OC)ccnc12.NC1CCCCC1N.O=[N+]([O-])[O-].O=[N+]([O-])[O-].[OH-].[OH-].[Pt+4]` [47OMESS(IV)]: the “greater selectivity toward the cancerous cells compared to the non-cancerous MCs” value in data set [1] is 17–22 fold.

With `N.N.O=C([O-])C1(C(=O)[O-])CCC1.[Pt+2]` [Carboplatin], the MTD as platinum in the data set with mice (setting [7]) is listed as 31.53 mg Pt/Kg.

Regarding `N.N.[Cl][Pt][Cl]` [Cisplatin], the IC50 (in general, the concentration at which inhibition is half-maximal) in the data set with HaCaT-II-4 cells [2] was 6.7 ± 0.76 µM. In the data set with HaCaT-II-4 cells [3], this molecule returned a maximum cellular uptake of 380 nmol/10^6 cells. The “week from which tumor volume was significantly decreased compared to control” value in data set [4] is recorded as 4 week. In the data set on HaCaT-II-4 cells [5], the “accumulation in cytoplasmic fraction (CF)” value came out at 38%; the “accumulation in membrane and organelle (MO) fraction” value is given as 47%; the “accumulation in nuclear and cytoskeletal (NC) fraction” value turned out to be 15%. The mortality entry with BALB/c mice is on record as “causes significant mortality”. The MTD as platinum with mice (BALB/c mice, ref Aston et al. (2017)) is 3.9 mg Pt/Kg. The necrosis entry in the data set on HaCaT-II-4 cells [6] (48 or 72 h) is reported as “No evidence of significant necrosis”. In the data set with HaCaT-II-4 cells [6] (48 h and 72 h), the “early and late apoptosis compared to the negative control” value is “significant (p < 0.0001) increase in both early and late apoptosis”.

With `O=C1[O][Pt]2([NH][C@@H]3CCCC[C@H]3[NH]2)[O]C1=O` [Oxaliplatin], the MTD as platinum in the data set on mice (setting [7]) is 9.82 mg Pt/Kg.
